Measured values reported in PMC6982540 (Nature chemical biology, 2019).

Tests used:
[1] = tested on: PTP1B–14-3-3ζ association; assay type: cell-based
PTP1B [2] = assay: cysteinyl-labeling assay; assay type: cell-based; conditions: EGF 100 ng/ml, indicated times; three independent experiments
PTP1B [3] = assay: PTP1B catalytic activity; assay type: cell-based; conditions: EGF 100 ng/ml, pNPP, N=3 independent experiments
reduced PTP1B = assay: in vitro pull-down of reduced PTP1B with 14-3-3ζ; assay type: binding; conditions: 50 nM PTP1B-R, 5 μM 14-3-3ζ, pH 7.4, 2 hours at 4°C, immunoblot
Outline: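 Bacterial His-PTP1B (1–321) kept in 1 mM TCEP; GST-14-3-3ζ purified on glutathione agarose. Reduced PTP1B 50 nM with 14-3-3ζ 5 μM in HEPES binding buffer (BSA, Tween, pH 7.4), 2 h at 4°C. Glutathione agarose capture 1 h at 4°C, three washes, SDS-PAGE; immunoblot with anti-PTP1B and anti-GST.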

reduced PTP1B (PTP1B-R) = assay: SPR; assay type: binding; conditions: 14-3-3ζ 5000 nM (Fig. 2c), HBS-N pH 7.4, 25 °C
Outline: (§1)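 His-PTP1B (1–321) kept in TCEP. For oxidized, phosphorylated form: H2O2 oxidation (250 μM, 10 min, RT), desalting into reductant-free kinase buffer, AKT phosphorylation 16 h at 30°C. Captured on Ni2+-activated NTA chip (2.7 μM injected); reference cell had no NiCl2. 14-3-3ζ in HBS-N pH 7.4 injected at 30 μl/min, 3 min dissociation, 2 M NaCl regeneration, 25 °C.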

PTP1B-OX(P) = assay: SPR; assay type: binding; conditions: 14-3-3ζ 5000 nM (Fig. 2c), HBS-N pH 7.4, 25 °C
Outline: as §1

14-3-3ζ = assay: pTyr loop derived-peptide pulldown from HEK293T lysates, iTRAQ LC-MS/MS; assay type: binding, human

## CC(=O)N[C@@H](CS)C(=O)O [NAC, N-acetylcysteine, reference compound]
[1]; NAC 1 mM, 1 h, EGF stimulation, two independent experiments (Fig. 1d)
  PTP1B–14-3-3ζ association in cells, NAC: Redox-dependent association between PTP1B and 14-3-3ζ was confirmed

## EGF: epidermal growth factor, 100 ng/ml, used to activate EGFR
PTP1B [2]
  reversible oxidation (biotinylation) of PTP1B, EGF: PTP1B biotinylation was detected in a transient manner at 1 and 2 minutes
[1]; EGF 100 ng/ml, 0-10 min, HEK293T, three independent experiments
  PTP1B–14-3-3ζ association following EGF: transient association between PTP1B and 14-3-3ζ between 2 to 5 minutes
PTP1B [3]
  PTP1B activity after EGF 10 min: mostly recovered

## 14-3-3ζ: bacterially expressed, purified GST-14-3-3-ζ protein
Reduced PTP1B
  interaction of 14-3-3ζ with reduced PTP1B, in vitro pull-down: no interaction occurred with reduced PTP1B
Reduced PTP1B (PTP1B-R)
  SPR binding of 14-3-3ζ to active reduced PTP1B: not to the active reduced form of the enzyme
PTP1B-OX(P)
  SPR binding of 14-3-3ζ to oxidized, phosphorylated PTP1B: specifically binds to PTP1B in its oxidized and phosphorylated inactive state

## CKNRNRYRDVS [pTyr loop-derived-peptide]
14-3-3ζ; HEK293T lysate, 90 minutes at 4 °C, vs cysteine control beads
  enrichment of 14-3-3ζ by peptide bait (iTRAQ): one of the most abundant proteins, and the most abundant 14-3-3 isoform
14-3-3ζ; concluded from SPR compared with MS analysis
  nature of interaction of unphosphorylated loop peptide with 14-3-3ζ: occurs indirectly via a protein intermediate
